The source of these data is ChEMBL document CHEMBL2034934, “Isodesacetyluvaricin, an Annonaceous acetogenin, specifically inhibits gene expression of cyclooxygenase-2” (J Nat Prod, 2012).

Active and inactive are the calls of the source. The rule behind the calls is not given here.

The test system of data set [1] is A-431. The data set is described as follows: Inhibition of CREB promoter activity in EGF-stimulated human A431 cells at 1 to 5 uM pretreated for 30 mins before EGF challenge measured after 3 hrs by luciferase reporter gene analysis. The data set is classed as cell-based. In outline:
(§1)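 A431 cells transiently transfected with 0.5 μg CRE-promoter plasmid pXC 80 (CREB) or NFAT-promoter luciferase plasmid. After 24 h, pretreated 30 min at 1 or 5 μM, then EGF 25 ng/mL for 3 h. Luciferase normalised to lysate protein.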
In general terms: A reporter such as luciferase makes a cellular process visible.

Data set [2] deals with A-431. In words: Antiinflammatory activity in human A431 cells assessed as reduction of EGF-stimulated COX2 protein expression pretreated with compound before EGF challenge measured by Western blotting analysis. Type of data set: functional, cell-based. An outline of the steps:
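A431 cells serum-starved, pretreated with compound, then EGF-stimulated. 40 μg lysate (RIPA) run on 12.5% SDS-PAGE, blotted to nitrocellulose. Probed 16 h at 4 °C with mouse anti-COX-2 (1:2000) and β-actin (1:20 000), anti-mouse IgG secondary, ECL detection.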
On the technique in general: A western blot detects proteins with antibodies after separation by electrophoresis.

In data set [3] the test system is RAW264.7. The data set is described as follows: Antiinflammatory activity in mouse RAW264.7 cells assessed as inhibition of LPS-stimulated COX2 expression pretreated for 30 mins before LPS challenge measured after 3 hrs by RT-PCR analysis. The data set is classed as functional, cell-based. An outline of the steps: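 Raw 264.7 mouse macrophages serum-starved 24 h, pretreated 30 min at 0.1, 1 or 5 μM, then LPS 10 μg/mL for 3 h. Total RNA by Trizol; COX-2 mRNA by RT-PCR (35 cycles), read on agarose gel with ethidium bromide.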

Data set [4] deals with A-431. In words: Antiinflammatory activity in human A431 cells assessed as reduction of EGF-stimulated COX2 promoter activity at 0.1 to 5 uM after 24 hrs by luciferase reporter gene assay. Type of data set: functional, cell-based. In outline: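 A431 cells transiently transfected (Lipofectamine 2000) with 0.5 μg COX-2 promoter luciferase plasmid pXC 918 for 24 h. Then treated with compound and stimulated with EGF. Dual-luciferase read-out normalised to lysate protein; means ± SEM, Student's t-test.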

For data set [5], the system named is A-431. In words: Cytotoxicity against EGF-stimulated human A431 cells at 1 to 5 uM after 48 hrs by WST1 assay. Type of data set: cell-based. Particulars: a-431, 48 h. An outline of the steps:
(§2)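 A431 cells serum-starved 24 h, pretreated 30 min at 1 or 5 μM, then EGF 25 ng/mL for 24 h or 48 h. WST-1 reagent 5–10 min at 37 °C; absorbance 450 nm, reference 600 nm.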
(Tetrazolium dyes change colour on reduction, which living cells bring about.)

For data set [6], the system named is A-431. In words: Antiinflammatory activity in human A431 cells assessed as decrease in thapsigargin-induced calcium influx at 1 uM pretreated for 30 mins before thapsigargin challenge measured by fluorescence analysis. The data set is classed as functional, cell-based. In outline: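 A431 cells on glass coverslips (24 or 48 h), loaded with 1 μM Fluo-4 at 37 °C for 20 min in the dark. Store-operated influx evoked by 2 μM thapsigargin; Fluo-4 read by time-lapse videomicroscopy; 15–20 cells pooled.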

Data set [7] has as its system A-431. The data set is described as follows: Inhibition of NFAT promoter activity in EGF-stimulated human A431 cells at 1 to 5 uM pretreated for 30 mins before EGF challenge measured after 3 hrs by luciferase reporter gene analysis. The data set is classed as cell-based. An outline of the steps: as §1
Data set [8] concerns A-431. In words: Antiinflammatory activity in human A431 cells assessed as inhibition of EGF-stimulated COX2 mRNA level pretreated for 30 mins before EGF challenge measured after 3 hrs by RT-PCR analysis. Type of data set: functional, cell-based. In outline: (§3)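 A431 cells serum-starved 24 h, pretreated 30 min at 0.1, 1 or 5 μM, then EGF 25 ng/mL for 3 h. Total RNA by Trizol, reverse-transcribed; COX-1 and COX-2 amplified by PCR (35 cycles: 94 °C 30 s, 58 °C 30 s, 72 °C 1 min). Products run on 2% agarose, ethidium bromide stained.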

In data set [9] the test system is A-431. The data set is described as follows: Cytotoxicity against EGF-stimulated human A431 cells at 1 to 5 uM after 24 hrs by WST1 assay. Type of data set: cell-based. The note with it: a-431, 24 h. In outline: as §2
Data set [10] deals with A-431. The data set is described as follows: Antiinflammatory activity in human A431 cells assessed as inhibition of EGF-stimulated COX1 mRNA level pretreated for 30 mins before EGF challenge measured after 3 hrs by RT-PCR analysis. The data set is classed as functional, cell-based. An outline of the steps: as §3

Regarding `CCCCCCCCCC[C@@H](O)[C@H]1CC[C@H]([C@H]2CC[C@H]([C@H](O)CCCCCCCCCCCCC3=C[C@H](C)OC3=O)O2)O1` [ISODESAACETYLUVARICIN], the inhibition entry in [1], in data set [3] and in data set [7] was “Active” each time. Besides, the Activity result in data set [2] is “Dose-dependent effect”; in data set [5] it was “Non-toxic”; in data set [9], “Non-toxic”. For the same molecule, the outcome in data set [4] was Active. The result in data set [6] was inactive. Further, the inhibition entry in [8] was “Dose-dependent effect”. Moreover, the inhibition result in [10] was “inactive”.
